From PubChem
Ecoli tolC: growth inhibitors of E. coli tolC mutant, primary screen, strain BW25113 ΔtolC::kan, 384-well; OD615; growth inhibition, % at 10 µM (by protocol); actives 2.2% (n = 65,000); AID 573, 2007;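 active = growth inhibition at or above a cutoff equal to the mean over every tested compound plus 3 SD, cut at about 60% in these data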;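 also: growth measured after 20 h incubation at 37 °C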
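Test system: tolC-deleted E. coli BW25113 | Medium: LB with kanamycin 50 µg/mL | Compound dosing: Single concentration, 10 µM final per compound | Schedule: 37 °C, 20 h exposure | Measured by: OD at 615 nm | Evaluation: Percent growth inhibition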
Ecoli WT expand: growth inhibitors of wild-type E. coli, primary screen, strain BW25113, expanded library, OD600 | actives 0.15% (n = 98,000) | growth inhibition, % at 100 µM | OD600 absorbance;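 active = growth inhibition above about 50% at one test dose, limit read from the data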;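 also: growth measured after 20 h incubation at 37 °C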
PostGolgi ctrl: growth inhibition of yeast control strain, primary screen, counter-screen for post-Golgi transport modulator project; efflux-deficient yeast background strain, growth absorbance A615, 16 h; inhibition, % at 10 µM; actives 5% (n = 98,000); AID 738, 2007
PostGolgi yeast: phenotypic screen on post-Golgi transport, primary screen; post-Golgi transport phenotypic cell assay; inhibition, % at 10 µM; actives 0.9% (n = 98,000);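 also: yeast cells grown in 1536-well plates; yeast grown about 18 h at 30C before absorbance read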
PLAP act: PLAP enzyme activators, biochemical, luminescence, HTS; purified PLAP enzyme, luminescent substrate read-out; active compounds read high; Alkaline phosphatase, placental type (Homo sapiens), P05187; AID 696, 2007; actives 1.2% (n = 96,000); activation fold at 20 µM; in the data active = activation fold above about 2
Target sequence (P05187 whole entry, looked up): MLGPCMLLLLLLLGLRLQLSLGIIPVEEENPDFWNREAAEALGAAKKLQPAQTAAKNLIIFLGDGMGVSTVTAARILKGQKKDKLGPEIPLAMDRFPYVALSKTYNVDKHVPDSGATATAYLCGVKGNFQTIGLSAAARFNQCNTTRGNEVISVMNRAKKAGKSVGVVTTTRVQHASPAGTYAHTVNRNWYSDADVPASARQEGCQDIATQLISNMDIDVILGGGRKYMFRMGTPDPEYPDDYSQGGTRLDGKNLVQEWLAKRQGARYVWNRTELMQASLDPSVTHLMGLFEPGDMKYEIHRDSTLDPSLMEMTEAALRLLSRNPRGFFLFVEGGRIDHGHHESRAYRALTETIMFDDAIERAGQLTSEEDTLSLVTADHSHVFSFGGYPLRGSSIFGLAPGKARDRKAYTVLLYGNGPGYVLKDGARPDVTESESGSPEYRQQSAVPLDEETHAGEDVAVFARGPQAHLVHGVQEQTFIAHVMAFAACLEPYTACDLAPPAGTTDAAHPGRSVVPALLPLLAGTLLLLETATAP
Starred values were filed as active, the others as inactive; nt = no result given. Rows were chosen to be rich in hits. Some 7.2% of all compounds tested hit in one or more screens of this group. Rule as the data show it, unless noted: active = inhibition above about 30%; inactive = the rest.

SMILES	Ecoli tolC	Ecoli WT expand	PostGolgi ctrl	PostGolgi yeast	PLAP act
Cc1cc(/C=C2\SC(=S)NC2=O)c(C)n1C	nt	-1	52*	4	0.9
COc1ccc(CN(Cc2ccccn2)C(=O)CN2C(=O)COc3ccccc32)cc1	7	-6	1	-11	0.9
CCn1c(-c2ccccc2O)n[nH]c1=S	-18	2	9	-10	1.7
CCOc1ccc2oc(-c3ccccc3)c(C(=O)N3CCN(CCO)CC3)c2c1	8	-3	2	-6	1.4
NCC[C@H](O)C(=O)N[C@@H]1C[C@H](N)[C@@H](O[C@H]2O[C@H](CN)[C@@H](O)[C@H](O)[C@H]2O)[C@H](O)[C@H]1O[C@H]1O[C@H](CO)[C@@H](O)[C@H](N)[C@H]1O	2	nt	nt	nt	nt
CCOC(=O)/C(=C\c1ccc([N+](=O)[O-])o1)NC(=O)c1ccccc1	nt	0	1	4	0.8
CC1CCCC(NC(=O)COC(=O)Cc2ccsc2)C1C (centres undefined)	nt	-8	11	5	0.9
COCc1nnc(NS(=O)(=O)c2c(C)cc(C)cc2C)s1	nt	-9	10	0	1.1
Cn1nc(C(F)(F)F)c(C#N)c1N1CCN(c2ccccc2)CC1	nt	-4	72*	10	0.8
CCCC/C(O)=C1\C(=O)CC(C)(C)CC1=Nc1ccccc1OC	nt	0	31*	9	1.6
CCOC(=O)c1c(N)sc2c(NC(C)=O)cccc12	-7	8	-2	0	1
Nc1nncn1C(=O)CCCN1C(=O)c2ccccc2C1=O	96*	16	6	-1	0.9
C=CCc1c(C)c(C#N)c2nc3ccccc3n2c1NCCN(C)C	-2	6	74*	82*	1.4
CCn1cc(C(=O)NCCc2ccccc2)c(=O)c2cc(F)c(N3CCN(C)CC3)cc21	-1	33	-4	16	1.6
Cc1onc(-c2c(F)cccc2Cl)c1C(=O)Nc1nc2c(s1)CCCC2	63*	-16	9	-7	nt
Cc1ccccc1-c1nnc(SCc2ccc(F)cc2)o1	54	-1	35*	-2	0.9
CCc1c(C)nc2cc(-c3ccc(OC)c(OC)c3)nn2c1N1CCC(C)CC1	nt	0	6	-4	1.2
CCCn1c(SCC(=O)N2CCCc3ccccc32)nnc1-c1ccccn1	21	2	-1	2	1.2
COc1ccccc1CO/N=C/c1cccn1-c1nccc(N(C)C)c1C#N	nt	-14	1	2	1.9
COc1ccc(-c2nnc(SCC(=O)NC(=O)NCc3ccco3)o2)cc1	-4	2	5	-5	0.9
CN1CC(c2ccc(C#N)cc2)C2(COc3ccccc3C2=O)C12C(=O)Nc1ccccc12 (centres undefined)	nt	-1	31*	9	1.3
CC1CCC2C(C1)c1sc(=O)[nH]c1SC2(C)C (centres undefined)	63*	14	66*	5	1.2
CCOC(=O)N1CCN(C(=O)c2oc3ccc(S(=O)(=O)N4CCCCC4)cc3c2C)CC1	-2	9	4	0	1.4
c1ccc(-c2csc(N3CCN(c4ccccn4)CC3)n2)cc1	88*	-16	41*	-3	0.9
Cc1c(C(=O)NCc2cccnc2)oc2ccc(S(=O)(=O)N3CCCC(C)C3)cc12 (centres undefined)	12	-9	33*	6	1.4
SMILES	Ecoli tolC	Ecoli WT expand	PostGolgi ctrl	PostGolgi yeast	PLAP act
CCOc1cc(CNCCSc2nnnn2C)cc(Br)c1OCc1ccccc1	nt	2	21	5	2*
Cc1cccc(C2Nc3ccccc3C(=O)N2CCc2ccccc2)n1 (centres undefined)	4	-2	7	-11	0.7
CCn1c(=O)cc(OCC(=O)Nc2ccccc2C#N)c2ccccc21	7	-1	0	4	0.9
CC(=O)N(/N=C1\Sc2ccccc2C1=O)c1ccccc1C	nt	3	33*	7	1
C/C(=N\OC(=O)NC(C)C)c1sc(-c2ccccc2)nc1C	nt	8	18	-3	1
CCOc1ccc(S(=O)(=O)NC(C)(C)C)cc1-c1nc2c(C(C)(C)C)nn(C)c2c(=O)[nH]1	5	1	7	7	1.8
CSc1ncc(Cl)c(C(=O)Nc2nnc(SC)s2)n1	12	-9	29	-8	1
O=C(CCCOc1ccc(Cl)cc1Cl)N1CCN(c2ccccn2)CC1	73*	-11	52*	-8	1.5
COCCNCCCCOc1c(Cl)cc(C)cc1Br	nt	10	-4	17	1.3
Cc1ccc(CNC(=O)CSc2nc3n[nH]c(C)c3c(=N)n2-c2cccc(C)c2)cc1	nt	-2	4	10	2.5*
Cc1ccc(C(=O)NCCSc2ccc(Cl)cc2)cc1[N+](=O)[O-]	nt	-12	36*	11	nt
Cc1ccc(S(=O)(=O)N2CCC(C(=O)NCCN3CCCCCC3)CC2)cc1	-19	0	2	8	2.1*
CCOc1ccc(-c2nnc(SCc3nc4ccccc4[nH]3)n2N)cc1	nt	-4	7	-2	2.4*
Cc1cc(/C=N/NC(=O)c2cccc([N+](=O)[O-])c2)c(C)n1-c1ccc(Cl)cc1Cl	nt	-18	14	34*	0.9
O=C(NCc1ccco1)c1ccc2nc3sc4c(c3c(=O)n2c1)CCCC4	21	-2	-1	2	1.3
CCN(CC)S(=O)(=O)c1ccc(NCc2ccccc2)nc1	-11	1	38*	-4	0.8
COc1cc(C)c(S(=O)(=O)n2ccc(C)n2)cc1C	-2	8	6	-10	1.2
C/C(CCC12CC3CC(CC(C3)C1)C2)=N\NC(N)=S	nt	-2	45*	86*	0.9
CC1Cc2ccccc2N1C(=O)CSc1nc(N)cc(=O)[nH]1 (centres undefined)	nt	-2	3	-7	1
Cc1ccc(N(Cc2cc(=O)[nH]c3ccccc23)C(=O)c2ccco2)cc1	19	12	5	19	1.2
Cc1ccc(C)n1-n1c(C)nc2sc3c(c2c1=O)CCCCC3	67*	-3	50*	-2	0.9
CCN(CC(=O)NCc1ccc(F)cc1)Cc1nc2cc(Cl)ccc2c(=O)[nH]1	nt	3	12	-12	2.7*
COc1ccc(-c2onc3ccc(Cl)cc23)cc1	nt	-3	2	-6	0.9
OC(CN1CCN(c2ccccc2)CC1)Cn1c2ccccc2c2ccccc21 (centres undefined)	nt	-11	36*	-1	0.9
Cc1ccc(NS(=O)(=O)c2ccc(CCC(=O)N3CCOCC3)cc2)cc1	-3	13	0	-15	1.2
COc1ccc(S(=O)(=O)N(Cc2ccccc2)Cc2nc(-c3ccccc3)no2)cc1	28	-14	14	-4	1
CCn1c(=O)cc(SCC(=O)N2CCN(c3ccccc3OC)CC2)c2ccccc21	19	-6	2	-7	1.5
Cc1cc(CN2C(=O)c3ccccc3C2=O)cc(N2CCOCC2)c1	-1	5	12	-11	1.4
O=C(C1CCCCC1)N1CCC(c2nc3c(nnn3Cc3c(F)cccc3Cl)c(=O)[nH]2)CC1	89*	nt	nt	nt	nt
Cn1nc(-c2ccc(Cl)cc2)nc2c(=O)n(C)c(=O)nc1-2	nt	20	107*	106*	0.9
